Experimental data reported in ChEMBL document CHEMBL2040794, “Synthesis and structure-activity analysis of new phosphonium salts with potent activity against African trypanosomes” (J Med Chem, 2012).

What was measured:
[1] = tested on: Trypanosoma brucei brucei; assay: Antitrypanosomal activity against diminazene aceturate-resistant TbAT1 gene-deficient Trypanosoma brucei brucei AT1-KO after 3 days by alamar blue assay; format: functional, organism-based; details: Trypanosoma brucei, AT1-KO, 72 h
Outline: (§1)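 Bloodstream-form T. b. brucei (wild-type s427; TbAT1-KO, made from s427 by TbAT1 deletion; B48, selected from TbAT1-KO in vitro on pentamidine, lacking functional HAPT1). Cells were exposed to compound for 48 h, then resazurin (Alamar blue) was added for a further 24 h. A single fluorescence reading gave EC50.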

[2] = Selectivity index, ratio of EC50 for human HEK cells to EC50 for wild type Trypanosoma brucei brucei Lister 427; format: toxicity, cell-based, HEK293; details: HEK cells, read-out: Ratio EC50
Outline: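 Ratio of EC₅₀ in HEK cells to EC₅₀ in wild-type T. b. brucei s427, both from resazurin assays.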

L6 = assay: Cytotoxicity against rat L6 cells after 72 hrs by alamar blue assay; format: cell-based; details: Rattus norvegicus, L6, 72 h
[3] = Cytotoxicity against human HEK cells after 3 days by alamar blue assay; format: cell-based, HEK293; details: Homo sapiens, HEK293, 72 h
Outline: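 Human embryonic kidney cells tested by resazurin (Alamar blue) assay: 48 h with compound, then 24 h more after dye addition, single reading; EC₅₀ derived.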

[4] = tested on: Trypanosoma brucei brucei; assay: Antitrypanosomal activity against wild type Trypanosoma brucei brucei Lister 427 after 3 days by alamar blue assay; format: functional, organism-based; details: Trypanosoma brucei, Lister 427, 72 h; outline: as §1
[5] = tested on: Trypanosoma brucei brucei; assay: Resistance factor, ratio of EC50 for diminazene-, pentamidine-, and melaminophenyl arsenical-resistant HAPT1-deficient Trypanosoma brucei brucei B48 to EC50 for wild type Trypanosoma brucei brucei Lister 427; format: functional
Outline: (§2)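 Resistance factor is the EC50 in the resistant line (TbAT1-KO or B48) divided by the EC50 in wild-type s427. […] Resistant and wild-type EC50s were compared by Student t-test.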

[6] = tested on: Trypanosoma brucei rhodesiense; assay: Antitrypanosomal activity against Trypanosoma brucei rhodesiense STIB900 infected in rat L6 cells after 72 hrs by alamar blue assay; format: functional, organism-based; details: Trypanosoma brucei, STIB900, 72 h
[7] = tested on: Trypanosoma brucei brucei; assay: Antitrypanosomal activity against diminazene-, pentamidine-, and melaminophenyl arsenical-resistant HAPT1-deficient Trypanosoma brucei brucei B48 after 3 days by alamar blue assay; format: functional, organism-based; details: Trypanosoma brucei, B48, 72 h; outline: as §1
[8] = tested on: Trypanosoma brucei brucei; assay: Resistance factor, ratio of EC50 for diminazene aceturate-resistant TbAT1 gene-deficient Trypanosoma brucei brucei AT1-KO to EC50 for wild type Trypanosoma brucei brucei Lister 427; format: functional; outline: as §2

| SMILES | EC50 [1] [µM] | selectivity ratio [2] | EC50 (L6) [µM] | EC50 [3] [µM] | EC50 [4] [µM] | Ratio EC50 [5] | EC50 [6] [µM] | EC50 [7] [µM] | Ratio EC50 [8] |
| --- | --- | --- | --- | --- | --- | --- | --- | --- | --- |
| O=C(c1ccc(C[P+](c2ccc(C(F)(F)F)cc2)(c2ccc(C(F)(F)F)cc2)c2ccc(C(F)(F)F)cc2)cc1)c1ccc(C[P+](c2ccc(C(F)(F)F)cc2)(c2ccc(C(F)(F)F)cc2)c2ccc(C(F)(F)F)cc2)cc1.[Br-].[Br-] | 8.51 | > 60 | 25 | > 300 | 5.05 | 0.5 | 16.4 | 2.73 | 1.7 |
| O=C(c1ccc(C[P+](c2ccco2)(c2ccco2)c2ccco2)cc1)c1ccc(C[P+](c2ccco2)(c2ccco2)c2ccco2)cc1.[Br-].[Br-] | 33.8 |  | 86 |  | 36.9 | 0.6 | 13.8 | 21.7 | 0.9 |
| Fc1c(F)c(F)c([P+](Cc2ccc(Cc3ccc(C[P+](c4ccccc4)(c4ccccc4)c4c(F)c(F)c(F)c(F)c4F)cc3)cc2)(c2ccccc2)c2ccccc2)c(F)c1F.[Br-].[Br-] | 3.79 | > 110 |  | > 300 | 2.68 | 1 | 16 | 2.74 | 1.4 |
| CC(=O)N(c1ccc(C[P+](CC(C)C)(CC(C)C)CC(C)C)cc1)c1ccc(C[P+](CC(C)C)(CC(C)C)CC(C)C)cc1 |  |  | > 112 |  |  |  | 11.4 |  |  |
| Fc1c(F)c(F)c([P+](Cc2ccc(Oc3ccc(C[P+](c4ccccc4)(c4ccccc4)c4c(F)c(F)c(F)c(F)c4F)cc3)cc2)(c2ccccc2)c2ccccc2)c(F)c1F.[Br-].[Br-] | 9.9 | > 10 | 5.35 | > 300 | 23.2 | 0.3 | 12.8 | 6.68 | 0.4 |
| CC[P+](CC)(CC)Cc1ccc(Cc2ccc(C[P+](CC)(CC)CC)cc2)cc1.[Br-].[Br-] | 18.5 | > 14 | 48.3 | > 300 | 21.5 | 0.9 | 18.7 | 19.3 | 0.9 |
| CCC[P+](CCC)(CCC)Cc1ccc(C(=O)c2ccc(C[P+](CCC)(CCC)CCC)cc2)cc1.[Br-].[Br-] | 27.2 |  | > 130 |  | 19.7 | 1.6 | 8.5 | 31.3 | 1.4 |
| N=C(N)c1ccc(/N=N/Nc2ccc(C(=N)N)cc2)cc1 [DIMINAZENE] |  |  |  |  | 0.517 | 5.1 |  | 2.62 | 4.6 |
| CC[P+](CC)(CC)Cc1ccc(Oc2ccc(C[P+](CC)(CC)CC)cc2)cc1.[Br-].[Br-] | 34.9 | > 8 | 102 | > 300 | 36.5 | 1 | 31.9 | 36.6 | 1 |
| CC(C)[P+](Cc1ccc(C(=O)c2ccc(C[P+](C(C)C)(C(C)C)C(C)C)cc2)cc1)(C(C)C)C(C)C.[Br-].[Br-] | 33.4 |  | > 130 |  | 20.6 | 1.9 | 9.6 | 38.8 | 1.6 |
| Nc1nc(N)nc(Nc2ccc([As]3SCC(CO)S3)cc2)n1 (configuration not stated) [MELARSOPROL] |  |  |  |  |  |  | 0.0075 |  |  |
| CC(C)C[P+](Cc1ccc(Oc2ccc(C[P+](CC(C)C)(CC(C)C)CC(C)C)cc2)cc1)(CC(C)C)CC(C)C.[Br-].[Br-] | 0.8 | > 507 | 51.1 | > 300 | 0.59 | 1.8 | 1.62 | 1.06 | 1.3 |
| CC[P+](CC)(CC)Cc1ccc(C(=O)c2ccc(C[P+](CC)(CC)CC)cc2)cc1 | > 100 |  | > 149 | > 300 | > 100 |  | 77.8 | > 100 |  |
| C[P+](C)(Cc1ccc(C(=O)c2ccccc2)cc1)c1ccccc1.[Br-] | 46.6 | > 7 | > 241 | > 300 | 42.7 | 1.1 | 16.9 | 45.8 | 1.1 |
| COc1cc([C@@H]2c3cc4c(cc3[C@H](O)[C@H]3COC(=O)[C@H]23)OCO4)cc(OC)c1OC [PODOFILOX] |  |  | 0.012 |  |  |  |  |  |  |
| FC(F)(F)c1ccc([P+](Cc2ccc(Cc3ccc(C[P+](c4ccc(C(F)(F)F)cc4)(c4ccc(C(F)(F)F)cc4)c4ccc(C(F)(F)F)cc4)cc3)cc2)(c2ccc(C(F)(F)F)cc2)c2ccc(C(F)(F)F)cc2)cc1.[Br-].[Br-] | 0.37 | 338 | 7.52 | 77.1 | 0.23 | 1.2 | 1.72 | 0.28 | 1.6 |
| C[P+](C)(Cc1ccc(C(=O)c2ccc(C[P+](C)(C)c3ccccc3)cc2)cc1)c1ccccc1.[Br-].[Br-] | 28.8 |  | > 139 |  | 19.2 | 1.3 | 8.8 | 24.6 | 1.5 |
| CC(C)C[P+](Cc1ccc(S(=O)(=O)c2ccc(C[P+](CC(C)C)(CC(C)C)CC(C)C)cc2)cc1)(CC(C)C)CC(C)C.[Br-].[Br-] | 13.6 |  | > 111 |  | 16.7 | 0.8 | 6.31 | 13.3 | 0.8 |
| C[P+](C)(Cc1ccc(Cc2ccc(C[P+](C)(C)c3ccccc3)cc2)cc1)c1ccccc1.[Br-].[Br-] | 4.6 | > 55 | > 142 | > 300 | 5.45 | 0.7 | 2.59 | 3.84 | 0.8 |
| C[P+](C)(Cc1ccc(Oc2ccc(C[P+](C)(C)c3ccccc3)cc2)cc1)c1ccccc1.[Br-].[Br-] | 6.52 | > 40 | 84.5 | > 300 | 7.22 | 0.9 | 3.83 | 6.15 | 0.9 |
| CC[P+](CC)(CC)Cc1ccc(C(=O)c2ccccc2)cc1 | > 100 |  | > 254 | > 300 | > 100 |  | > 254 | > 100 |  |
| O=S(=O)([O-])c1cccc([P+](Cc2ccc(Cc3ccc(C[P+](c4ccccc4)(c4ccccc4)c4cccc(S(=O)(=O)[O-])c4)cc3)cc2)(c2ccccc2)c2ccccc2)c1 | > 100 |  | > 92 | > 300 | > 100 |  | > 92 | > 100 |  |
| CC(C)C[P+](Cc1ccc(C(=O)c2ccccc2)cc1)(CC(C)C)CC(C)C.[Br-] | 6.1 | > 50 | > 209 | > 300 | 5.9 | 1.1 | 4.48 | 6.28 | 1 |
| FC(F)(F)c1ccc([P+](Cc2ccc(Oc3ccc(C[P+](c4ccc(C(F)(F)F)cc4)(c4ccc(C(F)(F)F)cc4)c4ccc(C(F)(F)F)cc4)cc3)cc2)(c2ccc(C(F)(F)F)cc2)c2ccc(C(F)(F)F)cc2)cc1.[Br-].[Br-] | 0.32 | 723 | 9.93 | 174 | 0.24 | 1.2 | 5.26 | 0.28 | 1.3 |
| O=S(=O)([O-])c1cccc([P+](Cc2ccc(Oc3ccc(C[P+](c4ccccc4)(c4ccccc4)c4cccc(S(=O)(=O)[O-])c4)cc3)cc2)(c2ccccc2)c2ccccc2)c1 | > 100 |  | 90.5 | > 300 | > 100 |  | > 92 | > 100 |  |
| CC[P+](CC)(Cc1ccc(C(=O)c2ccc(C[P+](CC)(CC)c3ccccc3)cc2)cc1)c1ccccc1.[Br-].[Br-] | 17.8 | > 35 | > 128 | > 300 | 8.59 | 1.8 | 2.9 | 15.2 | 2.1 |
| CC(C)C[P+](Cc1ccc(C(=O)c2ccc(C[P+](CC(C)C)(CC(C)C)CC(C)C)cc2)cc1)(CC(C)C)CC(C)C.[Br-].[Br-] | 8.34 | > 110 | > 116 | > 300 | 2.62 | 2.4 | 1.46 | 6.3 | 3.2 |
